This is a sample that favours compounds with a hit; in the whole collection about 10% have one here.
L major viab: inhibitors of Leishmania major promastigote growth. Leishmania major promastigotes, resazurin fluorescence viability. inhibition, % at 10 µM. AID 1063. 200,000 compounds, 9% hits; in the data active means inhibition above about 50%;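 further: promastigotes grown with compound for 44 hours at 28 °C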
Diaph act CS: activates diaphorase or chemically reduces, flagging diaphorase assay artifacts; Diaphorase/resazurin coupled assay, resorufin fluorescence, 16 min; hits give high values; 1 = vehicle wells, 0 = NADH-free wells; activation factor at 20 µM; 190,000 compounds, 0.005% hits; AID 1229;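 active means diaphorase activity raised at least twofold by the compound at 20 µM; inactive means activation factor below 2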
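Measured by – red resorufin fluorescence at 544/590 nm excitation/emission · Test system – Clostridium kluyveri diaphorase, purified enzyme · Incubation – reaction time 16 min, room temperature · Buffer or medium – 50 mM HEPES pH 7.4 with 4.542 mM MgCl2, 0.005% Tween 20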
WT yeast gro inh: growth inhibition of WT yeast, mitochondrial fusion screen; mitochondrial fusion phenotypic screen, WT strain; inhibition, % at 10 µM; 190,000 compounds, 2.1% hits; AID 1362; in the data active means inhibition above about 58%; tested in S. cerevisiae
PMI activator: activators of human phosphomannose isomerase; P34949; purified human PMI, coupled resazurin fluorescence, 20 min; hits give high values; 1 = vehicle control, 0 substrate-free wells; activation factor at 20 µM; 190,000 compounds, 0.005% hits; AID 1214;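 active means activation factor of 2 or more at 20 µM, relative to plate controls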
Target sequence (P34949 whole entry, looked up): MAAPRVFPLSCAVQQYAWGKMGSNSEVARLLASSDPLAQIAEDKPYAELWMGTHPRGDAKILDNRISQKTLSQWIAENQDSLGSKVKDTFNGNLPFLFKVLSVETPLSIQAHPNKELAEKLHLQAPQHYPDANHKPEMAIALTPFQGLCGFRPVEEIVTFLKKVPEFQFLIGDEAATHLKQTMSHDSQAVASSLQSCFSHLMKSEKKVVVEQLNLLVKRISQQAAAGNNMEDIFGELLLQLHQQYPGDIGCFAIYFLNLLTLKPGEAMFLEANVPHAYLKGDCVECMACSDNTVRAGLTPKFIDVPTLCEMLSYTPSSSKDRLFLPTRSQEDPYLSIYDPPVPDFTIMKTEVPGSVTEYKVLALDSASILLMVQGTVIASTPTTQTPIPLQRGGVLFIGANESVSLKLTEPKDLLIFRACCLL
PMI act hi M6P: increases human PMI activity with near-saturating mannose 6-phosphate. P34949. coupled PMI enzyme assay, resazurin fluorescence, 20 min; hits give high values; 1 = untreated enzyme, 0 = substrate-free blank. activation factor at 20 µM. 190,000 compounds, 0.34% hits. AID 1216;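 active means activation factor of 2 or more at 20 µM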
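Test system: human phosphomannose isomerase with PGI, G6PDH, diaphorase coupling enzymes; Amount: PMI at 15 ng/mL final; Reagent: Mannose-6-phosphate 1.0 mM (near-saturating) plus 0.22 mM NADP+; Timing: 20 min, room temperature; Technique: resorufin fluorescence at Ex 544/Em 590 nm; Dosing: 20 µM single dose.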
Starred values were filed as active, the others as inactive; / = not tested or not shown.

SMILES	L major viab	Diaph act CS	WT yeast gro inh	PMI activator	PMI act hi M6P
Cc1ccc(C)c(-n2nnnc2Sc2nnnn2-c2ccccc2)c1	98*	/	-42	/	/
O=C(Nc1nnc(CSCc2ccc(F)cc2)s1)c1ccc([N+](=O)[O-])cc1	1	0.9	-4	0.6	0.9
COc1ccc(CSCCNC(=S)Nc2ccccc2)cc1Cl	11	0.9	77*	0.9	0.9
CC1=CC(C)C2(COC(=O)Nc3ccccc3)COC(C)C1C2C (stereo not drawn)	17	0.8	4	0.9	1
CC(C)(c1ccccc1)c1ccc(OCCCN2CCNCC2)cc1	100*	1	97	0.9	1
CCCCN(CC)CCCNC(=S)Nc1ccc2nc3n(c(=O)c2c1)CCCCC3	5	0.9	-25	0.8	0.9
COCCNC(=S)Nc1cccc2cnccc12	3	0.8	1	0.8	0.5
Cc1ccc(N2C(=O)C3C(C2=O)C(C(=O)c2ccc(Cl)cc2)N2CCCC32)cc1 (stereo not drawn)	94*	0.9	30	1.6	2*
CC(C(=O)NC1CCCC1)N(C(=O)c1ccc(-c2ccccc2)[nH]1)c1ccccc1F (stereo not drawn)	18	0.8	32	0.8	0.9
Cc1cccc(NC(=O)CCN2CC(C)OC(C)C2)c1 (stereo not drawn)	89*	0.8	-2	0.9	0.9
CC(Cc1cccs1)NC(=S)Nc1ccccc1 (stereo not drawn)	60*	0.8	46	0.9	0.9
C=CCCC(=O)Nc1nc(C)c(-c2csc(Nc3cc(OC)ccc3OC)n2)s1	19	0.7	25	1	0.8
CNS(=O)(=O)c1ccc(NS(=O)(=O)c2ccccc2F)cc1	-2	0.9	-3	1.1	1
Cc1cc(O)ccc1N=Cc1c(C(F)(F)F)[nH][nH]c1=O	52*	0.7	1	0.8	0.4
Cc1ccc(Nc2nc(CSc3nnc(-c4ccc(F)cc4)n3C)cs2)cc1	81*	0.8	32	0.9	0.9
COc1cccc(/C=N/NC(=O)c2ccccc2)c1OS(=O)(=O)c1ccccc1	92*	0.8	-7	1	1
COCc1cc(CN2CCCC(C(=O)c3cccc(C(F)(F)F)c3)C2)ccc1OC (stereo not drawn)	92*	1	23	1	1.1
Cc1cc(=O)oc(C)c1C(=O)Nc1c(C)n(C)n(-c2ccccc2)c1=O	-4	0.9	2	1	1
FC(F)(F)COc1nc(N/N=C/c2cccnc2)nc(N2CCCCC2c2ccccn2)n1 (stereo not drawn)	51*	1	5	1	1.1
Cc1ccccc1NS(=O)(=O)c1cc(C(=O)NCCSC2CCCCC2)ccc1C	100*	0.8	-5	0.9	0.9
CCN(CCCNC(=O)C1CCC(=O)N1Cc1ccc(F)cc1)c1cccc(C)c1 (stereo not drawn)	-2	0.9	12	0.9	0.9
CCC(C)(C)NC(=O)C(c1ccccc1F)N(Cc1ccco1)C(=O)c1csnn1 (stereo not drawn)	57*	0.8	-19	1	1
Cc1[nH]c2ccccc2c1C(=O)CSc1nc2ccccc2c(=O)n1CCCN1CCOCC1	29	0.9	-6	0.9	1
CCN=C1SC(C(=O)Nc2ccc(OC)cc2)CC(=O)N1CC (stereo not drawn)	0	1.2	9	1.2	1.2
NC(=S)Nc1cccc2cccnc12	89*	1	-4	0.9	0.9
SMILES	L major viab	Diaph act CS	WT yeast gro inh	PMI activator	PMI act hi M6P
O=C(Cc1ccc(-n2c(=O)c3ccccc3n(Cc3ccccc3F)c2=O)cc1)NCC1CCCO1 (stereo not drawn)	99*	0.9	3	0.8	1
COc1ccccc1C(=O)CSc1ccccn1	5	1	-7	1.6	1.5
Oc1c(CN2CCOCC2)cc(-c2ccccc2)cc1CN1CCOCC1	4	0.9	-4	1	1
Cc1ccc(OCC(=O)N(c2ccccn2)C2CCCCC2)c(C)c1	87*	0.8	21	0.9	0.9
O=C(NC1CCCCC1)C(c1ccco1)N(CCc1ccccc1)C(=O)C(F)(F)F (stereo not drawn)	8	0.9	8	1	1
O=C(Cn1cnc2cc([N+](=O)[O-])ccc2c1=O)NCCc1ccc(Cl)cc1	64*	0.8	9	0.9	1
CCN(CC)C(=O)c1sc(NC(=O)Cc2ccc(OC)cc2)c(C#N)c1C	85*	1	8	0.9	0.9
CCC(CC)C(=O)c1c[nH]c(C(=O)NCc2ccccn2)c1	-2	1	-6	1.1	1
O=S(=O)(Nc1nc2ccccc2nc1Nc1cccc(S(=O)(=O)N2CCCCC2)c1)c1ccccc1	69*	0.7	-10	1	1
CCOc1ccc(NC(=S)N(CCCN2CCOCC2)Cc2cn(C)c3ccccc23)cc1	60*	1	10	0.8	0.9
Cc1cccc(NC(=S)NN(Cc2ccccc2)c2ccccc2)c1C	56*	0.9	-15	1	1
COc1ccc(O)c(C=Nc2cc(NC(C)=O)c(Cl)cc2Cl)c1	64*	0.8	5	0.9	0.8
Cc1ccc(NC(=O)CSc2nc(O)c(Cc3ccccc3)c(=O)n2-c2ccccc2)cc1	-10	0.8	4	1	1
CCC(=O)Nc1cccc(C(=O)/C=C/c2ccccc2)c1	100*	0.9	18	0.9	0.9
COc1cc(C(=O)Nc2nc(-c3ccc(Cl)cc3)c(C)s2)ccc1OCC(=O)Nc1ccc(F)cc1	-3	1	3	1	1.1
Cc1cccc(OCC(=O)N2CCN(S(C)(=O)=O)CC2)c1	-6	0.9	7	1	1
NC(=O)c1ccc(SCC(=O)NC2CCCCC2)c([N+](=O)[O-])c1	8	0.9	-14	1.1	1
Cc1ccc2[nH]c(=O)c(CN(Cc3ccc4c(c3)OCO4)Cc3nnnn3Cc3ccco3)cc2c1	100*	0.8	-3	0.9	0.9
CCCCN(CCCC)CC(O)COc1ccccc1Br (stereo not drawn)	20	1.1	5	1	1.1
